Results reported in ChEMBL document CHEMBL4152234, “Aminobenzothiazole derivatives stabilize the thermolabile p53 cancer mutant Y220C and show anticancer activity in p53-Y220C cell lines” (Eur J Med Chem, 2018).
Activity calls are given as the source filed them. The rule behind the calls is not given here.

Key:
[1] = Solubility of the compound in water; type: physicochemical; settings: buffer
[2] = test system: Cellular tumor antigen p53 (Homo sapiens), P04637 [Y220C]; assay: Activation of p53 Y220C mutant in human NUGC3 cells assessed as change in ATM mRNA level at 60 uM after 18 hrs by RT-PCR method relative to control; type: cell-based
Method in brief: (§1)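 p53 signalling qPCR array covering 84 genes. Cells were exposed for 18 h, with 0.5% DMSO in both compound and control samples. Total RNA was extracted and purified. Fold-changes were calculated by ΔΔCt using β2-microglobulin (B2M) as the housekeeping gene. Two independent biological replicates were run per cell line.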

[3] = test system: Cellular tumor antigen p53 (Homo sapiens), P04637 [Y220C]; assay: Activation of p53 Y220C mutant in human NUGC3 cells assessed as change in APAF1 mRNA level at 60 uM after 18 hrs by RT-PCR method relative to control; type: cell-based; method in brief: as §1
[4] = test system: Cellular tumor antigen p53 (Homo sapiens), P04637 [Y220C]; assay: Activation of p53 Y220C mutant in human NUGC3 cells assessed as change in F0X03 mRNA level at 60 uM after 18 hrs by RT-PCR method relative to control; type: cell-based; method in brief: as §1
[5] = test system: Cellular tumor antigen p53 (Homo sapiens), P04637 [Y220C]; assay: Activation of p53 Y220C mutant in human NUGC3 cells assessed as change in CASP9 mRNA level at 60 uM after 18 hrs by RT-PCR method relative to control; type: cell-based; method in brief: as §1
[6] = test system: Cellular tumor antigen p53 (Homo sapiens), P04637 [Y220C]; assay: Activation of p53 Y220C mutant in human NUGC3 cells assessed as change in FAS mRNA level at 60 uM after 18 hrs by RT-PCR method relative to control; type: cell-based; method in brief: as §1
[7] = test system: Cellular tumor antigen p53 (Homo sapiens), P04637 [Y220C]; assay: Activation of p53 Y220C mutant in human NUGC3 cells assessed as change in CDC25C mRNA level at 60 uM after 18 hrs by RT-PCR method relative to control; type: cell-based; method in brief: as §1
[8] = test system: Cellular tumor antigen p53 (Homo sapiens), P04637 [Y220C]; assay: Activation of p53 Y220C mutant in human NUGC3 cells assessed as change in GML mRNA level at 60 uM after 18 hrs by RT-PCR method relative to control; type: cell-based; method in brief: as §1
[9] = test system: Cellular tumor antigen p53 (Homo sapiens), P04637 [Y220C]; assay: Activation of p53 Y220C mutant in human NUGC3 cells assessed as change in SESN2 mRNA level at 60 uM after 18 hrs by RT-PCR method relative to control; type: cell-based
Method in brief: (§2)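 p53 signalling qPCR array covering 84 p53 pathway genes. Cells were exposed for 18 h, and compound and control wells both held 0.5% DMSO. Total RNA was extracted and purified. Fold-changes were calculated by the ΔΔCt method against the untreated sample, with β2-microglobulin (B2M) as the housekeeping gene. Each cell line was run in two independent biological replicates.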

[10] = test system: Cellular tumor antigen p53 (Homo sapiens), P04637 [Y220C]; assay: Activation of p53 Y220C mutant in human NUGC3 cells assessed as change in BIRC5 mRNA level at 60 uM after 18 hrs by RT-PCR method relative to control; type: cell-based; method in brief: as §1
[11] = test system: Cellular tumor antigen p53 (Homo sapiens), P04637 [Y220C]; assay: Activation of p53 Y220C mutant in human NUGC3 cells assessed as change in PIDD1 mRNA level at 60 uM after 18 hrs by RT-PCR method relative to control; type: cell-based; method in brief: as §2
[12] = molecular target: T1, Cellular tumor antigen p53 (Homo sapiens, UniProt P04637); assay: Activation of p53 in human NUGC4 cells assessed as change in ATR mRNA level at 60 uM after 18 hrs by RT-PCR method relative to control; type: cell-based; settings: read-out: FC; method in brief: as §2
[13] = molecular target: T1, Cellular tumor antigen p53; assay: Activation of p53 in human NUGC4 cells assessed as change in F0X03 mRNA level at 60 uM after 18 hrs by RT-PCR method relative to control; type: cell-based; settings: read-out: FC
Method in brief: (§3)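 p53 signaling qPCR array of 84 p53-pathway genes. Cells were treated in 6-well plates for 18 h with 0.5% DMSO in compound and control samples. Total RNA was extracted and fold-changes were obtained by the ΔΔCt method against untreated control, with β2-microglobulin (B2M) as housekeeping gene. Two independent biological replicates per cell line.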

[14] = molecular target: T1, Cellular tumor antigen p53; assay: Activation of p53 in human NUGC4 cells assessed as change in CASP9 mRNA level at 60 uM after 18 hrs by RT-PCR method relative to control; type: cell-based; settings: read-out: FC; method in brief: as §3
[15] = molecular target: T1, Cellular tumor antigen p53; assay: Activation of p53 in human NUGC4 cells assessed as change in CCNG1 mRNA level at 60 uM after 18 hrs by RT-PCR method relative to control; type: cell-based; settings: read-out: FC; method in brief: as §3
[16] = molecular target: T1, Cellular tumor antigen p53; assay: Activation of p53 in human NUGC4 cells assessed as change in EI24 mRNA level at 60 uM after 18 hrs by RT-PCR method relative to control; type: cell-based; settings: read-out: FC; method in brief: as §3
[17] = molecular target: T1, Cellular tumor antigen p53; assay: Activation of p53 in human NUGC4 cells assessed as change in PRKCA mRNA level at 60 uM after 18 hrs by RT-PCR method relative to control; type: cell-based; settings: read-out: FC
[18] = molecular target: T1, Cellular tumor antigen p53; assay: Activation of p53 in human NUGC4 cells assessed as change in MYC mRNA level at 60 uM after 18 hrs by RT-PCR method relative to control; type: cell-based; settings: read-out: FC; method in brief: as §3
[19] = molecular target: T1, Cellular tumor antigen p53; assay: Activation of p53 in human NUGC4 cells assessed as change in HDAC1 mRNA level at 60 uM after 18 hrs by RT-PCR method relative to control; type: cell-based; settings: read-out: FC; method in brief: as §3
[20] = molecular target: T1, Cellular tumor antigen p53; assay: Activation of p53 in human NUGC4 cells assessed as change in KAT2B mRNA level at 60 uM after 18 hrs by RT-PCR method relative to control; type: cell-based; settings: read-out: FC; method in brief: as §3
[21] = molecular target: T1, Cellular tumor antigen p53; assay: Activation of p53 in human NUGC4 cells assessed as change in MDM4 mRNA level at 60 uM after 18 hrs by RT-PCR method relative to control; type: cell-based; settings: read-out: FC; method in brief: as §3
[22] = molecular target: T1, Cellular tumor antigen p53; assay: Activation of p53 in human NUGC4 cells assessed as change in TP53BP2 mRNA level at 60 uM after 18 hrs by RT-PCR method relative to control; type: cell-based; settings: read-out: FC
[23] = molecular target: T1, Cellular tumor antigen p53; assay: Activation of p53 in human NUGC4 cells assessed as change in IGF1R mRNA level at 60 uM after 18 hrs by RT-PCR method relative to control; type: cell-based; settings: read-out: FC; method in brief: as §3
[24] = molecular target: T1, Cellular tumor antigen p53; assay: Activation of p53 in human NUGC4 cells assessed as change in CDK1 mRNA level at 60 uM after 18 hrs by RT-PCR method relative to control; type: cell-based; settings: read-out: FC; method in brief: as §3
[25] = molecular target: T1, Cellular tumor antigen p53; assay: Activation of p53 in human NUGC4 cells assessed as change in ADGRB1 mRNA level at 60 uM after 18 hrs by RT-PCR method relative to control; type: cell-based; settings: read-out: FC; method in brief: as §2
[26] = molecular target: T1, Cellular tumor antigen p53; assay: Activation of p53 in human NUGC4 cells assessed as change in TP73 mRNA level at 60 uM after 18 hrs by RT-PCR method relative to control; type: cell-based; settings: read-out: FC
[27] = molecular target: T1, Cellular tumor antigen p53; assay: Activation of p53 in human NUGC4 cells assessed as change in STAT1 mRNA level at 60 uM after 18 hrs by RT-PCR method relative to control; type: cell-based; settings: read-out: FC
Huh-7 [28] = assay: Upregulation of BBC3 mRNA level in p53 Y220C mutant knockout human HuH7 cells at 30 uM after 18 hrs by RT-PCR method; type: functional, cell-based
Huh-7 [29] = assay: Upregulation of p21 mRNA level in p53 Y220C mutant knockout human HuH7 cells at 30 uM after 18 hrs by RT-PCR method; type: functional, cell-based
SW1088 = assay: Antiproliferative activity against human SW1088 cells harboring p53 R273C mutant assessed as cell viability at <40 uM after 72 hrs by CellTiter-Glo assay relative to control

CCNC(=O)c1c(O)c(I)c(-n2cccc2)c2sc(N(CC)CC)nc12
solubility [1]: Insoluble
fold change (FC) [2]: 0.9
fold change (FC) [3]: 1.2
fold change (FC) [4]: 2
fold change (FC) [5]: 1
fold change (FC) [6]: 2.6
fold change (FC) [7]: 0.7
fold change (FC) [8]: 3.1
fold change (FC) [9]: 0.7
fold change (FC) [10]: 0.6
fold change (FC) [11]: 1.2
fold induction at 60 µM [12]: 0.9
fold induction at 60 µM [13]: 0.8
fold induction at 60 µM [14]: 1
fold induction at 60 µM [15]: 1
fold induction at 60 µM [16]: 0.8
fold induction at 60 µM [17]: 1
fold induction at 60 µM [18]: 0.7
fold induction at 60 µM [19]: 0.8
fold induction at 60 µM [20]: 1
fold induction at 60 µM [21]: 0.9
fold induction at 60 µM [22]: 0.9
fold induction at 60 µM [23]: 0.8
fold induction at 60 µM [24]: 0.8
fold induction at 60 µM [25]: 2.9
fold induction at 60 µM [26]: 0.4
fold induction at 60 µM [27]: 0.9
Activity (Huh-7 [28]): inactive
Activity (Huh-7 [29]): inactive
Activity (SW1088): >80%
